In ChEMBL document CHEMBL2401626 (J Med Chem, 2013):
Active and inactive are the calls of the source. No cut-off for these calls is given here.

Experiments:
[1] = Cytotoxicity against human SH-SY5Y cells assessed as cell viability at 10 uM after 24 hrs by MTT assay; assay type: cell-based
Outline: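 SH-SY5Y cells seeded 5 × 10^4/well, then exposed to compound for 24 h at 37 °C. MTT (0.5 mg/mL final) added for 4 h; formazan dissolved in DMSO and read at 570 nm. Viability is treated/untreated absorbance × 100, each corrected for zero-day control. Three independent experiments in sextuplicate.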

[2] = target: T1, Amine oxidase [flavin-containing] B (Homo sapiens, UniProt P27338)
T1 sequence (P27338 whole entry): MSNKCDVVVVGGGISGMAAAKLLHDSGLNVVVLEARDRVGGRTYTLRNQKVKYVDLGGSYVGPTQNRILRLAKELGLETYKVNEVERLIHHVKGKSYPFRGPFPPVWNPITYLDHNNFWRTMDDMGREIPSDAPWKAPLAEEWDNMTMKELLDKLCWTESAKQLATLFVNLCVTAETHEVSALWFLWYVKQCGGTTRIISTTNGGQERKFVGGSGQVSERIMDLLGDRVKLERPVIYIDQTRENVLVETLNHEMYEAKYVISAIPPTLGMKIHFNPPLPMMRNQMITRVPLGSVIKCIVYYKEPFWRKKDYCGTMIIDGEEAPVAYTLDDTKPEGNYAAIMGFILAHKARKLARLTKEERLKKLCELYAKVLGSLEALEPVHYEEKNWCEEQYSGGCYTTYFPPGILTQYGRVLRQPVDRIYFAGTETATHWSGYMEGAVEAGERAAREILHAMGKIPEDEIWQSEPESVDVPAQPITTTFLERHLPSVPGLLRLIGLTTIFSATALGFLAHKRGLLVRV

[3] = target: T2, Amine oxidase [flavin-containing] A (Homo sapiens, UniProt P21397); test: Inhibition of human recombinant MAOA using p-tyramine as substrate incubated for 15 mins prior to substrate addition measured after 20 mins by fluorescence plate reader analysis
T2 sequence (P21397 whole entry): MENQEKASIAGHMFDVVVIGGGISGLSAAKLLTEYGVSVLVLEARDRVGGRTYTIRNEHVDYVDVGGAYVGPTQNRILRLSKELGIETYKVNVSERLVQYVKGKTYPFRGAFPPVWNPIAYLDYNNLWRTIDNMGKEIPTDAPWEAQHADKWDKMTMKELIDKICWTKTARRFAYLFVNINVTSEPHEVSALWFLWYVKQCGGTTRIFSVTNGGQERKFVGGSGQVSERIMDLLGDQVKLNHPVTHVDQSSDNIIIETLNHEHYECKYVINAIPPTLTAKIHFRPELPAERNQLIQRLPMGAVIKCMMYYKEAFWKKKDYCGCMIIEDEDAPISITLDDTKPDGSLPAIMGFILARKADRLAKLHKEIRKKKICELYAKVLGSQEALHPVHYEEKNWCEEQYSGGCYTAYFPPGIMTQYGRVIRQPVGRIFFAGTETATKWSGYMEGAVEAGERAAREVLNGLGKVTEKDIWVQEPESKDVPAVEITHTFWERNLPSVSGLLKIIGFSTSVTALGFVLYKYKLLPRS

Cholinesterase = Cholinesterase (Equus caballus, UniProt P81908); test: Inhibition of equine serum BuChE using butylthiocholine chloride as substrate preincubated for 15 mins followed by substrate addition measured every 1 min by Ellman's method
Acetylcholinesterase = Acetylcholinesterase (Electrophorus electricus, UniProt O42275); test: Inhibition of electric eel AChE using acetylthiocholine chloride as substrate preincubated for 15 mins followed by substrate addition measured every 1 min by Ellman's method
Outline: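 Ellman method in 0.1 M potassium phosphate buffer, pH 8.0, 1 mL assay containing DTNB and thiocholine substrate (each 50 μL of 0.01 M stock). Enzyme (AChE stock 2.0 units/mL) preincubated with compound 15 min at 37 °C, then substrate added. A412 read at 1 min intervals at 37 °C. Each concentration in triplicate. IC50 from at least three experiments.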

[4] = target: Amyloid-beta precursor protein (Homo sapiens, UniProt P05067)
SH-SY5Y = test: Antioxidant activity in human SH-SY5Y cells assessed as decrease in t-BuOOH-induced intracellular ROS production at 5 to 20 uM incubated for 24 hrs prior to t-BuOOH challenge measured after 30 mins by DCFHDA-based fluorescence assay; assay type: functional, cell-based
Outline: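 SH-SY5Y cells (DMEM, 10% FCS, 37 °C, 5% CO2) seeded 1 × 10^4/well and grown 24 h. Compound added for 24 h; Trolox control at 5, 10, 20 μM. Cells are then washed, loaded with 5 μM DCFH-DA in PBS for 30 min, and challenged with 0.1 mM t-BuOOH for 30 min. Fluorescence read at ex 485/em 535 nm. Result is % of control by formula; three independent experiments in sextuplicate.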

Mus musculus = test: Acute toxicity in KM mouse at 677 to 2000 mg/kg, po after 14 days; assay type: organism-based; parameters: dose 677-2000 mg/kg, route oral; conditions: in vivo, 336 h
Outline: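 Male KM mice (22 days, 18−20 g), fasted overnight with free access to water, n = 5 per group; single oral dose of 0, 677, 1333 or 2000 mg/kg suspended in 0.5% CMC-Na. Watched continuously for 4 h, intermittently for 24 h, then occasionally to day 14 for behaviour and mortality; killed day 14, heart, liver and kidneys examined macroscopically.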

Acetylcholinesterase, sequence (O42275 whole entry): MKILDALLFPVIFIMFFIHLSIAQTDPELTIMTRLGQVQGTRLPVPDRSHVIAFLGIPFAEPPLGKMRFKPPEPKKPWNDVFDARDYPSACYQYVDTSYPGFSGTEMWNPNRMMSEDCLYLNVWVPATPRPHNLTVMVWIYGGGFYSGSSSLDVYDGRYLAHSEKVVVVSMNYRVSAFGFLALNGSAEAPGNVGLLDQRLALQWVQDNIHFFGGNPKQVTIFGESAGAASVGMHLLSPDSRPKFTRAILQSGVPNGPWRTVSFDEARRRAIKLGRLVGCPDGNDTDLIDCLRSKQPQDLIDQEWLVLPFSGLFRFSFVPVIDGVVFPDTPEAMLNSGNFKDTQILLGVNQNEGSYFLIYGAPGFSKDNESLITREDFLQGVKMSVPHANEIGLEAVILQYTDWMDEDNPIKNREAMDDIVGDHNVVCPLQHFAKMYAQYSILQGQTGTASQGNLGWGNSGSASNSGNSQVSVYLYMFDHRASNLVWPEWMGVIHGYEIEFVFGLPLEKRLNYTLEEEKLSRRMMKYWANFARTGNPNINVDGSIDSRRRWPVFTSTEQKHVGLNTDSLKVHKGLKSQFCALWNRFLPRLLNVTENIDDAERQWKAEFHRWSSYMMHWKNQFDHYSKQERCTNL
Cholinesterase, sequence (P81908 whole entry): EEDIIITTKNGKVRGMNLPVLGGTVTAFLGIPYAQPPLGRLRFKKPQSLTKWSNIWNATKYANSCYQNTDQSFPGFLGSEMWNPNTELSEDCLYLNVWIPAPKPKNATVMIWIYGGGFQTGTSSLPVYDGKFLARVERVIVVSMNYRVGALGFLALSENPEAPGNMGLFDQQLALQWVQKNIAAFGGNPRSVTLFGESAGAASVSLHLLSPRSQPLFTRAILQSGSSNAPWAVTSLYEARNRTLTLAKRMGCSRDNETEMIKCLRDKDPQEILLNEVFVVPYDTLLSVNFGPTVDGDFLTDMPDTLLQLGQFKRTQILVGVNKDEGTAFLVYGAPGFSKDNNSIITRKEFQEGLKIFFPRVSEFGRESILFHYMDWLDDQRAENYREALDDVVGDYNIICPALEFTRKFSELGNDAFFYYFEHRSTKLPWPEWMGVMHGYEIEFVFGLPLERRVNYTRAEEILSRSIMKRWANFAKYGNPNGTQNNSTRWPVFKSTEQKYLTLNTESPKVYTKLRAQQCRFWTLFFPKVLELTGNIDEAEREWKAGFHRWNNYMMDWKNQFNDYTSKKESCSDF
Amyloid-beta precursor protein, sequence (P05067 whole entry): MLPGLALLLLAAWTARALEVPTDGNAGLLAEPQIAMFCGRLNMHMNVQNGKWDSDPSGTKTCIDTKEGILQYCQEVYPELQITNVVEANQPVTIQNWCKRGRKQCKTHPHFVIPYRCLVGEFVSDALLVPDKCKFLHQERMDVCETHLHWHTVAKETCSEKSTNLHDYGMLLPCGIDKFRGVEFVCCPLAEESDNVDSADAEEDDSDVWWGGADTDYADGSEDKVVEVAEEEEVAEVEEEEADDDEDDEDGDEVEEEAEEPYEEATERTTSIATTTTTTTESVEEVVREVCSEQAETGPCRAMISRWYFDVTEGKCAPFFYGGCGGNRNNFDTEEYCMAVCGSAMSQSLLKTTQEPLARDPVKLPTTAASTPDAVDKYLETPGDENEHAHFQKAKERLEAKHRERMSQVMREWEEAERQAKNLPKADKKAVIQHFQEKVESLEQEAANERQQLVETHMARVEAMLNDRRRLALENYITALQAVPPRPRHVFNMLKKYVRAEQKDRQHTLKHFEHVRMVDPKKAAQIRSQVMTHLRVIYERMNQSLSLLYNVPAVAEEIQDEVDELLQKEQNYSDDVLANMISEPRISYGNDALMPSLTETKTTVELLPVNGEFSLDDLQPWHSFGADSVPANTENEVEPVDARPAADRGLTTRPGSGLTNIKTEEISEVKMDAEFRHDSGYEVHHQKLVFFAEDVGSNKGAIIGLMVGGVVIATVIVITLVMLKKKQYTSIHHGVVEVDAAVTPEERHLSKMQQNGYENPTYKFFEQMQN

Compound | Activity [1] | IC50 [2] [µM] | IC50 [3] [µM] | IC50 (Cholinesterase) [µM] | IC50 (Acetylcholinesterase) [µM] | IC50 [4] [µM] | Activity (SH-SY5Y) | Activity (Mus musculus)
CN(C)c1ccc(O)c(CNc2ccc(/C=C/c3cc(O)cc(O)c3)cc2)c1 | Non-toxic | 14.1 | 7.08 | 21.2 | 6.27 | 6.51 | – | –
Cc1c(C)c2c(c(C)c1O)CCC(C)(C(=O)O)O2 (racemic) | – | – | – | – | – | – | Active | –
COc1cc(/C=C/c2ccc(NCc3cc(N(C)C)ccc3O)cc2)cc(OC)c1 | Non-toxic | 12.2 | 8.19 | > 50 | 36 | 7.56 | – | Non-toxic
